In ChEMBL document CHEMBL3045565, “Microwave synthesis, characterization and bio-efficacy evaluation of novel chalcone based 6-carbethoxy-2-cyclohexen-1-one and 2H-indazol-3-ol derivatives” (Eur J Med Chem, 2013):
Values after ≈ are worked out from the molar mass of the structure shown.

Test system: Radical scavenging activity
Assay: Antioxidant activity assessed as DPPH free radical scavenging activity at 300 ug/mL after 20 min by UV-Vis spectrophotometric analysis
Type: functional
Conditions: not given
How it was run: (§1)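 DPPH radical scavenging: samples were held at room temperature for 20 min in the dark, and absorbance was read at 517 nm. The control contained DMSO without compound, and methanol was used for baseline correction. Scavenging percentage was calculated from the absorbances.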

SMILES | Activity
O=[N+]([O-])c1cccc(C2CC(c3ccc(F)cc3)=Cc3n[nH]c(O)c32)c1 (stereo not drawn) | 90.5%
Oc1[nH]nc2c1C(c1ccccc1)CC(c1ccccc1)=C2 (stereo not drawn) | 89%
Cc1ccc(C2=Cc3n[nH]c(O)c3C(c3ccc(C)cc3)C2)cc1 (stereo not drawn) | 80.5%

Test system: Radical scavenging activity
Assay: Antioxidant activity assessed as DPPH free radical scavenging activity at 400 ug/mL after 20 min by UV-Vis spectrophotometric analysis
Type: functional
Conditions: not given
How it was run: as §1

SMILES | Activity
O=[N+]([O-])c1cccc(C2CC(c3ccc(F)cc3)=Cc3n[nH]c(O)c32)c1 (stereo not drawn) | 90.9%
Oc1[nH]nc2c1C(c1ccccc1)CC(c1ccccc1)=C2 (stereo not drawn) | 89.1%
Cc1ccc(C2=Cc3n[nH]c(O)c3C(c3ccc(C)cc3)C2)cc1 (stereo not drawn) | 84.8%

Test system: Radical scavenging activity
Assay: Antioxidant activity assessed as DPPH free radical scavenging activity at 10 ug/mL after 20 min by UV-Vis spectrophotometric analysis
Type: functional
Conditions: not given
How it was run: as §1

SMILES | Activity
O=[N+]([O-])c1cccc(C2CC(c3ccc(F)cc3)=Cc3n[nH]c(O)c32)c1 (stereo not drawn) | 22.6%
Oc1[nH]nc2c1C(c1ccccc1)CC(c1ccccc1)=C2 (stereo not drawn) | 9.1%
Cc1ccc(C2=Cc3n[nH]c(O)c3C(c3ccc(C)cc3)C2)cc1 (stereo not drawn) | 3.4%

Test system: Radical scavenging activity
Assay: Antioxidant activity assessed as DPPH free radical scavenging activity at 200 ug/mL after 20 min by UV-Vis spectrophotometric analysis
Type: functional
Conditions: not given
How it was run: as §1

SMILES | Activity
O=[N+]([O-])c1cccc(C2CC(c3ccc(F)cc3)=Cc3n[nH]c(O)c32)c1 (stereo not drawn) | 92.3%
Oc1[nH]nc2c1C(c1ccccc1)CC(c1ccccc1)=C2 (stereo not drawn) | 90.6%
Cc1ccc(C2=Cc3n[nH]c(O)c3C(c3ccc(C)cc3)C2)cc1 (stereo not drawn) | 68.1%

Test system: Radical scavenging activity
Assay: Antioxidant activity assessed as DPPH free radical scavenging activity at 80 ug/mL after 20 min by UV-Vis spectrophotometric analysis
Type: functional
Conditions: not given
How it was run: as §1

SMILES | Activity
O=[N+]([O-])c1cccc(C2CC(c3ccc(F)cc3)=Cc3n[nH]c(O)c32)c1 (stereo not drawn) | 90.1%
Oc1[nH]nc2c1C(c1ccccc1)CC(c1ccccc1)=C2 (stereo not drawn) | 67.3%
Cc1ccc(C2=Cc3n[nH]c(O)c3C(c3ccc(C)cc3)C2)cc1 (stereo not drawn) | 34.9%

Test system: Pseudomonas aeruginosa
Assay: Antibacterial activity against Pseudomonas aeruginosa MTCC 2581 assessed as growth inhibition at 100 ug/disk after 24 hr by disk diffusion method
Type: functional
Conditions: MTCC 2581, 24 h, read-out: DIZ
How it was run: (§2)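 Disk diffusion on nutrient agar. Strains kept on NA slants at 37 °C and subcultured in nutrient broth before testing. A log-phase culture was spread on solidified medium, and sterile disks were loaded with compound from DMSO stock. DMSO served as control, with commercial antibiotics for reference. Plates ran 24 h at 37 °C, and inhibition zones (mm) were read in quadruplicate.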

SMILES | zone of inhibition at 100 µg/disc
O=[N+]([O-])c1cccc(C2CC(c3ccc(F)cc3)=Cc3n[nH]c(O)c32)c1 (stereo not drawn) | 0 mm
Oc1[nH]nc2c1C(c1ccccc1)CC(c1ccccc1)=C2 (stereo not drawn) | 0 mm
Cc1ccc(C2=Cc3n[nH]c(O)c3C(c3ccc(C)cc3)C2)cc1 (stereo not drawn) | 10 mm

Test system: Radical scavenging activity
Assay: Antioxidant activity assessed as DPPH free radical scavenging activity after 20 min by UV-Vis spectrophotometric analysis
Type: functional
Set-up: concentration or dose not given beside the values
Conditions: not given
How it was run: as §1

SMILES | Activity | IC50
O=[N+]([O-])c1cccc(C2CC(c3ccc(F)cc3)=Cc3n[nH]c(O)c32)c1 (stereo not drawn) | 67.9% | 19.81 µg/mL (≈ 56.4 µM)
Oc1[nH]nc2c1C(c1ccccc1)CC(c1ccccc1)=C2 (stereo not drawn) | 40.3% | 58.28 µg/mL (≈ 202 µM)
Cc1ccc(C2=Cc3n[nH]c(O)c3C(c3ccc(C)cc3)C2)cc1 (stereo not drawn) | 18.1% | 123.54 µg/mL (≈ 390 µM)

Test system: Bacillus thuringiensis
Assay: Antibacterial activity against Bacillus thuringiensis MTCC 6941 assessed as growth inhibition at 100 ug/disk after 24 hr by disk diffusion method
Type: functional
Conditions: MTCC 6941, 24 h, read-out: DIZ
How it was run: as §2

SMILES | zone of inhibition at 100 µg/disc
O=[N+]([O-])c1cccc(C2CC(c3ccc(F)cc3)=Cc3n[nH]c(O)c32)c1 (stereo not drawn) | 0 mm
Oc1[nH]nc2c1C(c1ccccc1)CC(c1ccccc1)=C2 (stereo not drawn) | 0 mm
Cc1ccc(C2=Cc3n[nH]c(O)c3C(c3ccc(C)cc3)C2)cc1 (stereo not drawn) | 0 mm

Test system: Radical scavenging activity
Assay: Antioxidant activity assessed as DPPH free radical scavenging activity at 40 ug/mL after 20 min by UV-Vis spectrophotometric analysis
Type: functional
Conditions: not given
How it was run: as §1

SMILES | Activity
O=[N+]([O-])c1cccc(C2CC(c3ccc(F)cc3)=Cc3n[nH]c(O)c32)c1 (stereo not drawn) | 67.9%
Oc1[nH]nc2c1C(c1ccccc1)CC(c1ccccc1)=C2 (stereo not drawn) | 40.3%
Cc1ccc(C2=Cc3n[nH]c(O)c3C(c3ccc(C)cc3)C2)cc1 (stereo not drawn) | 18.2%

Test system: Radical scavenging activity
Assay: Antioxidant activity assessed as DPPH free radical scavenging activity at 20 ug/mL after 20 min by UV-Vis spectrophotometric analysis
Type: functional
Conditions: not given
How it was run: as §1

SMILES | Activity
O=[N+]([O-])c1cccc(C2CC(c3ccc(F)cc3)=Cc3n[nH]c(O)c32)c1 (stereo not drawn) | 35.9%
Oc1[nH]nc2c1C(c1ccccc1)CC(c1ccccc1)=C2 (stereo not drawn) | 10.9%
Cc1ccc(C2=Cc3n[nH]c(O)c3C(c3ccc(C)cc3)C2)cc1 (stereo not drawn) | 4.4%

Test system: Xanthomonas oryzae
Assay: Antibacterial activity against Xanthomonas oryzae ITCC B-47 assessed as as growth inhibition at 100 ug/disk after 24 hr by disk diffusion method
Type: functional
Conditions: ITCC B-47, 24 h, read-out: DIZ

SMILES | zone of inhibition at 100 µg/disc
O=[N+]([O-])c1cccc(C2CC(c3ccc(F)cc3)=Cc3n[nH]c(O)c32)c1 (stereo not drawn) | 0 mm
Oc1[nH]nc2c1C(c1ccccc1)CC(c1ccccc1)=C2 (stereo not drawn) | 0 mm
Cc1ccc(C2=Cc3n[nH]c(O)c3C(c3ccc(C)cc3)C2)cc1 (stereo not drawn) | 0 mm

Test system: Klebsiella pneumoniae
Assay: Antibacterial activity against Klebsiella pneumoniae MTCC 7028 assessed as growth inhibition at 100 ug/disk after 24 hr by disk diffusion method
Type: functional
Conditions: MTCC 7028, 24 h, read-out: DIZ
How it was run: as §2

SMILES | zone of inhibition at 100 µg/disc
O=[N+]([O-])c1cccc(C2CC(c3ccc(F)cc3)=Cc3n[nH]c(O)c32)c1 (stereo not drawn) | 0 mm
Oc1[nH]nc2c1C(c1ccccc1)CC(c1ccccc1)=C2 (stereo not drawn) | 10 mm
Cc1ccc(C2=Cc3n[nH]c(O)c3C(c3ccc(C)cc3)C2)cc1 (stereo not drawn) | 0 mm

Test system: Rhizoctonia solani
Assay: Antifungal activity against Rhizoctonia solani ITCC 5563 by food poisoning method
Type: functional
Conditions: not given
How it was run: (§3)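 Poisoned food technique on PDA at several concentrations. A 5 mm mycelial plug from the growing edge of a 2-week-old colony was placed inoculum-side down at the plate centre. Plates incubated at 27 °C until control growth was nearly complete. Colony diameter measured, percent inhibition calculated against control, LC50 derived. Four replicates per treatment.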

SMILES | LC50
O=[N+]([O-])c1cccc(C2CC(c3ccc(F)cc3)=Cc3n[nH]c(O)c32)c1 (stereo not drawn) | 528 µg/mL (≈ 1500 µM)
Oc1[nH]nc2c1C(c1ccccc1)CC(c1ccccc1)=C2 (stereo not drawn) | 802 µg/mL (≈ 2780 µM)
Cc1ccc(C2=Cc3n[nH]c(O)c3C(c3ccc(C)cc3)C2)cc1 (stereo not drawn) | 814 µg/mL (≈ 2570 µM)

Test system: Athelia rolfsii
Assay: Antifungal activity against Athelia rolfsii ITCC 6181 by food poisoning method
Type: functional
Conditions: Agroathelia rolfsii
How it was run: as §3

SMILES | LC50
O=[N+]([O-])c1cccc(C2CC(c3ccc(F)cc3)=Cc3n[nH]c(O)c32)c1 (stereo not drawn) | 796 µg/mL (≈ 2270 µM)
Oc1[nH]nc2c1C(c1ccccc1)CC(c1ccccc1)=C2 (stereo not drawn) | 873 µg/mL (≈ 3030 µM)
Cc1ccc(C2=Cc3n[nH]c(O)c3C(c3ccc(C)cc3)C2)cc1 (stereo not drawn) | 876 µg/mL (≈ 2770 µM)

Test system: Radical scavenging activity
Assay: Antioxidant activity assessed as DPPH free radical scavenging activity at 100 ug/mL after 20 min by UV-Vis spectrophotometric analysis
Type: functional
Conditions: not given
How it was run: as §1

SMILES | Activity
O=[N+]([O-])c1cccc(C2CC(c3ccc(F)cc3)=Cc3n[nH]c(O)c32)c1 (stereo not drawn) | 90.8%
Oc1[nH]nc2c1C(c1ccccc1)CC(c1ccccc1)=C2 (stereo not drawn) | 73.3%
Cc1ccc(C2=Cc3n[nH]c(O)c3C(c3ccc(C)cc3)C2)cc1 (stereo not drawn) | 40.3%

Test system: Radical scavenging activity
Assay: Antioxidant activity assessed as DPPH free radical scavenging activity at 500 ug/mL after 20 min by UV-Vis spectrophotometric analysis
Type: functional
Conditions: not given
How it was run: as §1

SMILES | Activity
O=[N+]([O-])c1cccc(C2CC(c3ccc(F)cc3)=Cc3n[nH]c(O)c32)c1 (stereo not drawn) | 91.1%
Oc1[nH]nc2c1C(c1ccccc1)CC(c1ccccc1)=C2 (stereo not drawn) | 89.2%
Cc1ccc(C2=Cc3n[nH]c(O)c3C(c3ccc(C)cc3)C2)cc1 (stereo not drawn) | 85.2%

Test system: Staphylococcus aureus
Assay: Antibacterial activity against Staphylococcus aureus MTCC 3160 assessed as growth inhibition at 100 ug/disk after 24 hr by disk diffusion method
Type: functional
Conditions: MTCC 3160, 24 h, read-out: DIZ
How it was run: as §2

SMILES | zone of inhibition at 100 µg/disc
O=[N+]([O-])c1cccc(C2CC(c3ccc(F)cc3)=Cc3n[nH]c(O)c32)c1 (stereo not drawn) | 0 mm
Oc1[nH]nc2c1C(c1ccccc1)CC(c1ccccc1)=C2 (stereo not drawn) | 0 mm
Cc1ccc(C2=Cc3n[nH]c(O)c3C(c3ccc(C)cc3)C2)cc1 (stereo not drawn) | 5 mm

Test system: Radical scavenging activity
Assay: Antioxidant activity assessed as DPPH free radical scavenging activity at 60 ug/mL after 20 min by UV-Vis spectrophotometric analysis
Type: functional
Conditions: not given
How it was run: as §1

SMILES | Activity
O=[N+]([O-])c1cccc(C2CC(c3ccc(F)cc3)=Cc3n[nH]c(O)c32)c1 (stereo not drawn) | 86.4%
Oc1[nH]nc2c1C(c1ccccc1)CC(c1ccccc1)=C2 (stereo not drawn) | 62.5%
Cc1ccc(C2=Cc3n[nH]c(O)c3C(c3ccc(C)cc3)C2)cc1 (stereo not drawn) | 31.5%

Test system: Dickeya chrysanthemi
Assay: Antibacterial activity against Erwinia chrysanthemi ITCC B-40 assessed as as growth inhibition at 100 ug/disk after 24 hr by disk diffusion method
Type: functional
Conditions: ITCC B-40, 24 h, read-out: DIZ
How it was run: as §2

SMILES | zone of inhibition at 100 µg/disc
O=[N+]([O-])c1cccc(C2CC(c3ccc(F)cc3)=Cc3n[nH]c(O)c32)c1 (stereo not drawn) | 0 mm
Oc1[nH]nc2c1C(c1ccccc1)CC(c1ccccc1)=C2 (stereo not drawn) | 0 mm
Cc1ccc(C2=Cc3n[nH]c(O)c3C(c3ccc(C)cc3)C2)cc1 (stereo not drawn) | 0 mm

Test system: Bacillus pumilus
Assay: Antibacterial activity against Bacillus pumilus MTCC 2466 assessed as growth inhibition at 100 ug/disk after 24 hr by disk diffusion method
Type: functional
Conditions: MTCC 2466, 24 h, read-out: DIZ
How it was run: as §2

SMILES | zone of inhibition at 100 µg/disc
O=[N+]([O-])c1cccc(C2CC(c3ccc(F)cc3)=Cc3n[nH]c(O)c32)c1 (stereo not drawn) | 0 mm
Oc1[nH]nc2c1C(c1ccccc1)CC(c1ccccc1)=C2 (stereo not drawn) | 0 mm
Cc1ccc(C2=Cc3n[nH]c(O)c3C(c3ccc(C)cc3)C2)cc1 (stereo not drawn) | 0 mm
